The source of these data is ChEMBL document CHEMBL1800016, “Novel thiazolidinedione derivatives with anti-obesity effects: dual action as PTP1B inhibitors and PPAR-γ activators” (Bioorg Med Chem Lett, 2010).

The structures appear in SMILES notation. Active and inactive are the calls of the source. The rule behind the calls is not given here.

Series [1] addresses T1, Tyrosine-protein phosphatase non-receptor type 1 (Homo sapiens, UniProt P18031).
T1 sequence (P18031 whole entry): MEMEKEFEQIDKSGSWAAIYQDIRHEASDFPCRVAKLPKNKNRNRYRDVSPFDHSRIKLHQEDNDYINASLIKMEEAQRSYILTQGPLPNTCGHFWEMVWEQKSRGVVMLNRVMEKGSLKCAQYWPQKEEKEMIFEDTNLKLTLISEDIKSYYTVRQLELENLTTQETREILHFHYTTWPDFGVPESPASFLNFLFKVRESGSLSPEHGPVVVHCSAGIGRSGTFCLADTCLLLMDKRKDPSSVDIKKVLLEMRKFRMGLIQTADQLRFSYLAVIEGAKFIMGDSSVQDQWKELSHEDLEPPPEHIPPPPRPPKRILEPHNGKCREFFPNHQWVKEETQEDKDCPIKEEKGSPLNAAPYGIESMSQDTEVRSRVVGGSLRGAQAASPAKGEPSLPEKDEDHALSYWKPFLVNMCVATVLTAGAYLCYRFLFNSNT
The experiment in a line: Inhibition of PTP1B expressed in Escherichia coli assessed as p-nitrophenol release from pNPP substrate preincubated for 10 mins. Put shortly: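 IC50 values against the PTP panel, with enzymes prepared as described in the supplementary material. Values are means ± SD of two or more experiments.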

Series [2] deals with Mus musculus. The experiment in a line: Antiobesity activity in high fat diet-fed diabetic C57BL/6J Jms Slc mouse model assessed as weight gain/kcal at 2.6 mg/day administered with food for 4 weeks. It counts as functional. Put shortly: (§1)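 DIO male C57BL/6J Jms Slc mice were fed a 45%-fat HFD for 8 wk, then HFD with 0.1% w/w compound in feed (about 2.6 mg/day/mouse) for 4 wk. A 10%-fat LFD lean group ran throughout. Measures were weight gain, feed efficiency (weight gain/kcal ×100), and epididymal and retroperitoneal fat pad weights. n = 8/group; mean ± SEM; one-way ANOVA.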

The test system of series [3] is Mus musculus. The experiment in a line: Antidiabetic activity in high fat diet-fed diabetic C57BL/6J Jms Slc mouse model assessed as normalization of blood glucose level at 2.6 mg/day administered with food for 4 weeks measured 60 mins after last dose by glucose tolerance test. The series is classed as functional, organism-based. In outline: (§2)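 Mice were male C57BL/6J Jms Slc, 5 wk old after 1 wk acclimatization. They were fed a 45%-fat HFD for 8 wk, then HFD with compound mixed in (1.0 g/kg diet, about 2.6 mg/day/mouse, 78 mg/day/kg) for 4 wk. Each mouse was fasted 6 h from the start of the light cycle and fasting glucose was measured. Glucose 1.0 g/kg was then given i.p., with readings at 60 and 90 min.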

Series [4] deals with Mus musculus. The experiment in a line: Antiobesity activity in high fat diet-fed diabetic C57BL/6J Jms Slc mouse model assessed as decrease in non-esterified free fatty acid level in serum at 2.6 mg/day administered with food for 4 weeks. The series is classed as functional. In outline:
(§3)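 DIO mice were fed HFD for 8 wk, then HFD containing 0.1% w/w compound (about 2.6 mg/day/mouse) for 4 wk. At the end of feeding, mice were deprived of food overnight. Serum total cholesterol, triglyceride and NEFA were then measured. Values are mean ± SEM.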

The test system of series [5] is Mus musculus. The experiment in a line: Antiobesity activity in high fat diet-fed diabetic C57BL/6J Jms Slc mouse model assessed as decrease in serum triglyceride level at 2.6 mg/day administered with food for 4 weeks. It counts as functional. In outline: as §3
The target in series [6] is T2, Peroxisome proliferator-activated receptor gamma (Homo sapiens) (UniProt P37231).
T2 sequence (whole entry): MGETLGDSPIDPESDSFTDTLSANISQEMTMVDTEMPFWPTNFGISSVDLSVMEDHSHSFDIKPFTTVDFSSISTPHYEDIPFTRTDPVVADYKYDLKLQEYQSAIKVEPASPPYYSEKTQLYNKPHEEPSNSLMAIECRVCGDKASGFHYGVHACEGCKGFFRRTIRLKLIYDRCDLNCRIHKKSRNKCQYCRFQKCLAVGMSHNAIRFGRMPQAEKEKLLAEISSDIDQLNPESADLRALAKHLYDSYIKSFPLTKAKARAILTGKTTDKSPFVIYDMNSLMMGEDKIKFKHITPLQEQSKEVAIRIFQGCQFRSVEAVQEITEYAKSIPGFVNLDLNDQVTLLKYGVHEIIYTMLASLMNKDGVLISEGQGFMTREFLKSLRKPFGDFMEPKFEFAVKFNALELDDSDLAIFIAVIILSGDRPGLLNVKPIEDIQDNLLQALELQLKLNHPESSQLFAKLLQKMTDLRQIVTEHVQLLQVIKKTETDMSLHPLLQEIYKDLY
The experiment in a line: Agonist activity at PPARgamma expressed in HepG2 cells co-expressing PPRE assessed as concentration required for maximal activation after 24 hrs by luciferase reporter gene assay. It counts as functional, cell-based.

Series [7] deals with T3, Tyrosine-protein phosphatase non-receptor type 1 (Homo sapiens) (UniProt P18031).
T3 sequence (whole entry): T1 sequence (P18031 whole entry)
Description: Competitive inhibition of PTP1B expressed in Escherichia coli.

Series [8] concerns the target T4, Peroxisome proliferator-activated receptor gamma (Homo sapiens, UniProt P37231).
T4 sequence (P37231 whole entry): T2 sequence (whole entry)
The experiment in a line: Agonist activity at PPARgamma expressed in HepG2 cells co-expressing PPRE assessed as transcriptional activation after 24 hrs by luciferase reporter gene assay. It counts as functional, cell-based. In outline:
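HepG2 cells were transfected with a PPRE-driven luciferase reporter plus CMV-βGal. The basic luciferase reporter without a PPRE site served as the negative control. Compounds were added 6 h after transfection. Cells were lysed 24 h later. Luciferase activity was read on a luminometer and normalized to β-galactosidase for transfection efficiency. Two independent experiments; error as SEM.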

The test system of series [9] is Mus musculus. The experiment in a line: Toxicity in high fat diet-fed diabetic C57BL/6J Jms Slc mouse model assessed as dark-brownish spots in liver at 4.8 mg/day administered with food for 4 weeks. The note with it: in vivo, po, 672 h.
Series [10] has as its system Mus musculus. The experiment in a line: Antiobesity activity in high fat diet-fed diabetic C57BL/6J Jms Slc mouse model assessed as decrease in epididymal fat at 2.6 mg/day administered with food for 4 weeks. The series is classed as functional. In outline: as §1
The subject of series [11] is Mus musculus. Description: Antiobesity activity in high fat diet-fed diabetic C57BL/6J Jms Slc mouse model assessed as decrease in total cholesterol level in serum at 2.6 mg/day administered with food for 4 weeks. It counts as functional. Put shortly:
as §3

Series [12] relates to Mus musculus. The experiment in a line: Antiobesity activity in high fat diet-fed diabetic C57BL/6J Jms Slc mouse model assessed as decrease in retroperitoneal fat at 2.6 mg/day administered with food for 4 weeks. The series is classed as functional. Put shortly:
as §1

Series [13] deals with Mus musculus. Description: Antidiabetic activity in high fat diet-fed diabetic C57BL/6J Jms Slc mouse model assessed as normalization of blood glucose level at 2.6 mg/day administered with food for 4 weeks measured 90 mins after last dose by glucose tolerance test. The series is classed as functional, organism-based. In outline:
as §2

Series [14] concerns Mus musculus. The experiment in a line: Antiobesity activity in high fat diet-fed diabetic C57BL/6J Jms Slc mouse model assessed as reduction in body weight at 2.6 mg/day administered with food for 4 weeks. It counts as functional. Put shortly:
as §1

For the compound `O=C1NC(=O)/C(=C/c2ccc(OCc3ccc(F)cc3)cc2OCc2ccc(F)cc2)S1`, the IC50 in series [1] came to 8 µM.

In the case of `O=C1NC(=O)/C(=C/c2ccc(OCc3ccc(F)cc3)cc2OCc2ccc(C(F)(F)F)cc2)S1`, the IC50 in [1] is 4 µM.

Take `O=C1NC(=O)/C(=C/c2ccc(OCc3cccnc3)cc2OCc2ccc(C(F)(F)F)cc2)S1`: in series [1], the IC50 worked out at 12 µM.

Consider `Cc1ccc(S(=O)(=O)Oc2ccc(/C=C3\SC(=O)NC3=O)c(OS(=O)(=O)c3ccc(C)cc3)c2)cc1`, for which the IC50 in series [1] came out at 16 µM.

As for `Cc1ccc(S(=O)(=O)Oc2ccc(/C=C3\SC(=O)NC3=O)c(OCc3ccc(NC(=O)c4cccc(C(F)(F)F)c4)cc3)c2)cc1`, the IC50 in series [1] came out at 11 µM.

For `O=C(O)COc1cc(OCc2ccccc2)ccc1/C=C1\SC(=O)NC1=O`, the IC50 in [1] is 136 µM.

For `O=C1NC(=O)/C(=C/c2ccc(OCc3ccc(S(=O)(=O)N4CCOCC4)cc3)cc2OCc2ccc(C(F)(F)F)cc2)S1`, the IC50 in series [1] was found to be 19 µM.

For the compound `O=C1NC(=O)/C(=C/c2cc(Br)c(OCc3ccc(C(F)(F)F)cc3)cc2OCc2ccc(C(F)(F)F)cc2)S1`, in series [1], the IC50 came out at 1.4 µM.

With `O=C1NC(=O)/C(=C/c2ccc(OCc3ccc(NC(=O)c4cccc(C(F)(F)F)c4)cc3)cc2OCc2ccc(C(F)(F)F)cc2)S1`, the IC50 in [1] is 6 µM.

Take `Cc1ccc(S(=O)(=O)Oc2cc(OCc3cc(C(F)(F)F)cc(C(F)(F)F)c3)c(/C=C3\SC(=O)NC3=O)cc2Br)cc1`: the IC50 in series [1] is 2 µM.

With `O=C1NC(=O)/C(=C/c2ccc(OCc3ccccn3)cc2OCc2ccc(C(F)(F)F)cc2)S1`, the half-inhibitory concentration (IC50) in [1] was 12 µM.

In the case of `O=C1NC(=O)/C(=C/c2ccc(OCc3ccccc3)cc2OCc2ccc(C(F)(F)F)cc2)S1`, the IC50 in [1] was 4 µM.

Consider `O=C1NC(=O)/C(=C/c2cc(Br)ccc2OCc2cc(C(F)(F)F)cc(C(F)(F)F)c2)S1`, for which, in the series with Mus musculus [2], the feed efficiency worked out at 0.68 g/100 kcal. Besides, the result in the series with Mus musculus [3] and with Mus musculus [13] was Active. The Activity in the series on Mus musculus [4] is 0.22 mM; in the series with Mus musculus [5], 78 mg/dL; in series [6], 4 µM; in the series with Mus musculus [9] it was “Toxic”; with Mus musculus [10], 1.27 g; with Mus musculus [11], 125 mg/dL. The Activity is on record as 0.42 g with Mus musculus [12] and 2.16 g in the series with Mus musculus [14]. Besides, the inhibition result in [7] was “Active”. For the same compound, the EC50 in series [8] amounted to 0.87 µM.

On to `Cc1ccc(S(=O)(=O)Oc2ccc(/C=C3\SC(=O)NC3=O)c(OCc3ccc(C(F)(F)F)cc3)c2)cc1`, for which the IC50 in series [1] turned out to be 2.3 µM.

Take `O=C1NC(=O)/C(=C/c2ccc(OCc3ccccc3)cc2OCc2ccc(F)cc2)S1`: the IC50 in [1] amounted to 9 µM.

For `O=C1NC(=O)/C(=C/c2ccc(OCc3ccccc3)cc2OCc2ccccc2)S1`, the IC50 in series [1] turned out to be 10 µM.

With `CC(=O)Nc1ccc(COc2cc(OS(=O)(=O)c3ccc(C)cc3)ccc2/C=C2\SC(=O)NC2=O)cc1`, the IC50 in [1] came out at 33 µM.

Consider `O=C1NC(=O)/C(=C/c2ccc(OS(=O)(=O)c3ccc(Br)cc3)cc2OCc2ccc(C(F)(F)F)cc2)S1`, for which the IC50 in [1] came out at 6 µM.

Turning to `O=C1NC(=O)/C(=C/c2ccc(OCc3ccc(C(F)(F)F)cc3)cc2OCc2ccc(C(F)(F)F)cc2)S1`, in series [1], the IC50 was found to be 9 µM.

As to `O=C1NC(=O)/C(=C/c2ccc(OCc3ccc(F)cc3)cc2OCc2ccccc2)S1`, the IC50 in series [1] was determined as 9 µM.

Take `O=C1NC(=O)/C(=C/c2ccc(OS(=O)(=O)c3ccc(Br)cc3)cc2OCc2ccc(S(=O)(=O)N3CCOCC3)cc2)S1`: the IC50 in series [1] came out at 14 µM.
